# Measurements published in ChEMBL document CHEMBL4024747, “Design, Synthesis, and Biological Activities of Vibsanin B Derivatives: A New Class of HSP90 C-Terminal Inhibitors” (J Med Chem, 2017).
# Activity calls are given as the source filed them. No cut-off for these calls is given here.
# Columns and labels:
# MCF7 = assay: Antiproliferative activity against human MCF7 cells assessed as reduction in cell viability after 48 hrs by MTT assay; format: functional, cell-based; conditions: MCF7, 48 h
# SMMC-7721 = assay: Antiproliferative activity against human SMMC7721 cells assessed as reduction in cell viability after 48 hrs by MTT assay; format: functional, cell-based; conditions: for IC50: SMMC-7721, 48 h
# A549 = assay: Antiproliferative activity against human A549 cells assessed as reduction in cell viability after 48 hrs by MTT assay; format: functional, cell-based; conditions: for IC50: A549, 48 h
# HL-60 = assay: Antiproliferative activity against human HL60 cells assessed as reduction in cell viability after 48 hrs by MTT assay; format: functional, cell-based; conditions: for IC50: HL-60, 48 h
# SW480 = assay: Antiproliferative activity against human SW480 cells assessed as reduction in cell viability after 48 hrs by MTT assay; format: functional, cell-based; conditions: for IC50: SW480, 48 h
# Oryctolagus cuniculus = organism: Oryctolagus cuniculus; assay: Inhibition of HSP90 in rabbit reticulocyte lysate assessed as decrease in HSP90-dependant refolding of firefly luciferase at 10 uM after 30 mins by luciferase gene based assay
# In short: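 Firefly luciferase heat-denatured at 41 °C for 10 min, then added with rabbit reticulocyte lysate to compounds at 10 μM. Renaturation at room temperature for 3 h; luciferin substrate added and luminescence read. Refolding expressed relative to DMSO; novobiocin at 500 μM as reference. Three independent experiments.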
# [1] = Stability of compound in pH 7.4 PBS at 37 degreeC after 12 hrs by HPLC analysis; format: physicochemical; conditions: buffer, pH 7.4, 12 h
# In short: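 Solution stability determined by HPLC after incubation in PBS pH 7.4 at 37 °C for 12 h.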
# [2] = biological target: Luciferin 4-monooxygenase (Photinus pyralis) (UniProt P08659); assay: Inhibition of firefly luciferase activity using luciferin substrate at 10 uM after 30 mins by luminescence assay
# Sequence of Luciferin 4-monooxygenase (Photinus pyralis) (P08659 whole entry): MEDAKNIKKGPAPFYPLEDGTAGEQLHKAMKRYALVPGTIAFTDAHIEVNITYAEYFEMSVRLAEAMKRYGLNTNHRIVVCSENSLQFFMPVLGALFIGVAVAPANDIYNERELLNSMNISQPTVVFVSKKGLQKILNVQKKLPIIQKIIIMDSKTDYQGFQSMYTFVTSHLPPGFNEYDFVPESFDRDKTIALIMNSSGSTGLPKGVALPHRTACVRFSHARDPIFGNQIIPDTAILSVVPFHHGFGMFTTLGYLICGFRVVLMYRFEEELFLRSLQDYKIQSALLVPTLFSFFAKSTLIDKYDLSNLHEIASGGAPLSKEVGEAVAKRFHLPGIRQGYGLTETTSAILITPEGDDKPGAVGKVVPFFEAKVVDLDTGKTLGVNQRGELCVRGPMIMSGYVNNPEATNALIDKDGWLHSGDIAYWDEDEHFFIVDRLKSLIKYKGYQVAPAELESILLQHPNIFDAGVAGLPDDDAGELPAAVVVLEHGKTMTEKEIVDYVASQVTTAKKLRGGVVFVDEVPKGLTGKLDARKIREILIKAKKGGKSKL
SMILES,IC50 (MCF7) [µM],IC50 (SMMC-7721) [µM],IC50 (A549) [µM],IC50 (HL-60) [µM],IC50 (SW480) [µM],inhibition (Oryctolagus cuniculus),Stability [1],inhibition [2],Activity (SMMC-7721),Activity (A549),Activity (HL-60),Activity (SW480)
C=C1/C=C/C(=O)/C(CO)=C\C[C@](C)(CCC=C(C)C)/C=C/[C@H]1OC(=O)C=C(C)C,2.75,4.3,3.09,2.81,2.97,Active,Stable,inactive,,,,
CC(C)=CCC[C@]1(C)/C=C/[C@@H](OC(=O)C=C(C)C)[C@](C)(O)/C=C/C(=O)/C(Cn2cc(CO)nn2)=C\C1,2.93,3.56,3.47,3.2,2.87,,,,,,,
CC(C)=CCC[C@]1(C)/C=C/[C@@H](OC(=O)C=C(C)C)[C@](C)(O)/C=C/C(=O)/C(CO[Si](c2ccccc2)(c2ccccc2)C(C)(C)C)=C\C1,15.8,38,13,14.4,20.7,,,,,,,
CC(C)=CCC[C@]1(C)/C=C/[C@@H](OC(=O)C=C(C)C)[C@](C)(O)/C=C/C(=O)/C(CN=[N+]=[N-])=C\C1,4.89,3.08,1.72,0.91,4.23,,,,,,,
CC(C)=CCC[C@]1(C)/C=C/[C@@H](OC(=O)C=C(C)C)[C@](C)(O)/C=C/C(=O)/C(C(=O)N2CCCC2)=C\C1,17.2,14.9,13,12.3,15.1,,,,,,,
CC(C)=CCC[C@]1(C)/C=C/[C@@H](OC(=O)C=C(C)C)[C@](C)(O)/C=C/C(=O)/C(C=O)=C\C1,12.6,,,,,,,,Active,Active,Active,Active
CO[C@H]1/C=C/[C@@](C)(O)[C@H](OC(=O)C=C(C)C)/C=C/[C@@](C)(CCC=C(C)C)C/C=C\1CO,18.5,38.1,19.2,14.8,16.6,,,,,,,
CO/N=C/C1=C/C[C@](C)(CCC=C(C)C)/C=C/[C@@H](OC(=O)C=C(C)C)[C@](C)(O)/C=C/C1=O,2.51,3.47,3.47,4.76,2.63,,,,,,,

# Compounds with a lower IC50 (MCF7), results first:
IC50 (MCF7) [µM],IC50 (SMMC-7721) [µM],IC50 (A549) [µM],IC50 (HL-60) [µM],IC50 (SW480) [µM],inhibition (Oryctolagus cuniculus),Stability [1],inhibition [2],SMILES,Activity (SMMC-7721),Activity (A549),Activity (HL-60),Activity (SW480)
2.32,3.08,3.15,2.37,2.01,< 50%,Stable,inactive,CC(=O)O[C@]1(C)/C=C/C(=O)/C(CO)=C\C[C@](C)(CCC=C(C)C)/C=C/[C@H]1OC(=O)C=C(C)C,,,,
2.32,0.73,0.57,0.24,1.43,,,,CC(C)=CCC[C@]1(C)/C=C/[C@@H](OC(=O)C=C(C)C)[C@](C)(O)/C=C/C(O)/C(C=O)=C\C1 (stereo not given in full),,,,
0.9,0.72,0.38,0.18,0.39,,,,CSC(=S)OC/C1=C/C[C@](C)(CCC=C(C)C)/C=C/[C@@H](OC(=O)C=C(C)C)[C@](C)(O)/C=C/C1=O,,,,
0.61,0.84,0.15,0.16,0.39,Active,,inactive,CC(C)=CCC[C@]1(C)/C=C/[C@@H](OC(=O)C=C(C)C)[C@](C)(O)/C=C/C(=O)/C(CCl)=C\C1,,,,
0.22,0.14,0.18,0.16,0.31,< 50%,,inactive,CC(C)=CCC[C@]1(C)/C=C/[C@@H](OC(=O)C=C(C)C)[C@](C)(O)/C=C/C(=O)/C(CN2CCCC2)=C\C1,,,,
